The subject of data set [1] is Escherichia coli. Description: Antibacterial activity against drug-sensitive Escherichia coli K-12 W3110 after 20 hrs by liquid microdilution method. Format: functional. Particulars: K-12 substr. W3110, 20 h. In outline: (§1)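 Two-fold serial dilutions of compound in Mueller–Hinton broth, inoculated with 1 × 10^4 cells and cultured at 37 °C for 20 h in microtiter wells.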
On the technique in general: Broth dilution looks for growth in wells or tubes with falling amounts of substance.

The subject of data set [2] is Salmonella typhimurium. Description: Antibacterial activity against drug-sensitive Salmonella typhimurium LT2 after 20 hrs by liquid microdilution method. Conditions: Salmonella enterica, LT2, 20 h. It counts as functional, Salmonella enterica subsp. enterica serovar Typhimurium. The essentials:
as §1

Data set [3] can be described thus: Hemolytic activity in rabbit RBC at 2 uM after 20 mins relative to control. Format: ADME, cell-based, Oryctolagus cuniculus, Erythrocyte. Conditions: rabbit red blood cells (erythrocytes), read-out: Activity. In outline: (§2)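 Rabbit erythrocytes suspended in 150 mM NaCl/10 mM Hepes-NaOH, pH 7.4, at 0.5% hematocrit (final) and incubated with compound at 37 °C. The table footnote gives 20 min; the methods section gives 30 min. Hemolysis was read as absorbance at 540 nm, with 50 µM lysolecithin defining 100% hemolysis.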

Data set [4] has as its system Staphylococcus aureus. Description: Antibacterial activity against methicillin-sensitive Staphylococcus aureus FDA 209P after 20 hrs by liquid microdilution method. It counts as functional. In outline:
as §1

A short description of data set [5]: Lipophilicity, log P of the compound. It counts as physicochemical. Particulars: octanol/water.
Data set [6] is described as follows: Hemolytic activity in rabbit RBC at 1 uM after 20 mins relative to control. Particulars: rabbit red blood cells (erythrocytes), read-out: Activity. Format: ADME, cell-based, Oryctolagus cuniculus, Erythrocyte. The essentials:
as §2

Data set [7] can be described thus: Hemolytic activity in rabbit RBC at 20 uM after 20 mins relative to control. Particulars: rabbit red blood cells (erythrocytes), read-out: Activity. It counts as ADME, cell-based, Oryctolagus cuniculus, Erythrocyte. The essentials:
as §2

Data set [8] is described as follows: Hemolytic activity in rabbit RBC at 50 uM after 20 mins relative to control. Format: ADME, cell-based, Oryctolagus cuniculus, Erythrocyte. Particulars: rabbit red blood cells (erythrocytes), read-out: Activity. In outline: as §2
Data set [9] is described as follows: Hemolytic activity in rabbit RBC at 10 uM after 20 mins relative to control. It counts as ADME, cell-based, Oryctolagus cuniculus, Erythrocyte. Particulars: rabbit red blood cells (erythrocytes), read-out: Activity. The essentials:
as §2

The nature of data set [10]: Hemolytic activity in rabbit RBC at 5 uM after 20 mins relative to control. Format: ADME, cell-based, Oryctolagus cuniculus, Erythrocyte. Conditions: rabbit red blood cells (erythrocytes), read-out: Activity. The essentials:
as §2

The test system of data set [11] is Bacillus subtilis. As to the kind of experiment: Antibacterial activity against drug-sensitive Bacillus subtilis 168 after 20 hrs by liquid microdilution method. Format: functional. Conditions: subsp. subtilis str. 168, 20 h. The essentials:
as §1

Data set [12] has as its system Pseudomonas aeruginosa. Description: Antibacterial activity against drug-sensitive Pseudomonas aeruginosa PAO1 after 20 hrs by liquid microdilution method. Particulars: PAO1, 20 h. It counts as functional. In outline:
as §1

The structures appear in SMILES notation. In brackets after ≈: the same amount, converted by molar mass. Bridge positions count the residues as written; N and C are the ends. Square brackets hold non-standard residues; d marks the D form. Peptide text beside a SMILES is read from it. * marks the point of attachment. Octanoyl(6-Me) = CCC(C)CCCCC(=O)*; Orn = NCCC[C@H](N)C(=O)O; Dab = NCC[C@H](N)C(=O)O

Turning to `O[C@@H]1[C@@H](O)[C@H]2O[C@H]3[C@H](O)[C@@H](O)[C@@H](O[C@H]4[C@H](O)[C@@H](O)[C@@H](O[C@H]5[C@H](O)[C@@H](O)[C@@H](O[C@H]6[C@H](O)[C@@H](O)[C@@H](O[C@H]7[C@H](O)[C@@H](O)[C@@H](O[C@H]8[C@H](O)[C@@H](O)[C@@H](O[C@@H]1[C@@H](Cn1cc(CNCC9CC9)nn1)O2)O[C@@H]8Cn1cc(CNCC2CC2)nn1)O[C@@H]7Cn1cc(CNCC2CC2)nn1)O[C@@H]6Cn1cc(CNCC2CC2)nn1)O[C@@H]5Cn1cc(CNCC2CC2)nn1)O[C@@H]4Cn1cc(CNCC2CC2)nn1)O[C@@H]3Cn1cc(CNCC2CC2)nn1`, the MIC in data set [1], in data set [2], in [4], in [11] and in data set [12] was greater than 45 µM throughout. For the same compound, the hemolysis at 20 min, 2 µM in data set [3] was 0%. Besides, in data set [5], the lipophilicity (logP) (in general, the decadic logarithm of the partition coefficient of the neutral form, usually between octanol and water) is -1.4. Further, in [6], the hemolysis at 20 min, 1 µM stood at 0%. For the same compound, the hemolysis at 20 min, 20 µM in data set [7] turned out to be 0%. The hemolysis at 20 min, 50 µM in [8] was 0%. The hemolysis at 20 min, 10 µM in [9] was 0%. Besides, the hemolysis at 20 min, 5 µM in data set [10] was 0%.

In the case of `CC(C)C[C@@H]1NC(=O)[C@H](CCCN)NC(=O)[C@H](C(C)C)NC(=O)[C@@H]2CCCN2C(=O)[C@@H](Cc2ccccc2)NC(=O)[C@H](CC(C)C)NC(=O)[C@H](CCCN)NC(=O)[C@H](C(C)C)NC(=O)[C@@H]2CCCN2C(=O)[C@@H](Cc2ccccc2)NC1=O` (cyclo(V[Orn]L[dF]PV[Orn]L[dF]P)), the MIC – broadly, the lowest concentration that inhibits growth of the organism – turned out to be 28 µM (≈ 32 µg/mL) in data set [1], 7 µM (≈ 7.99 µg/mL) in [4] and 56 µM (≈ 63.9 µg/mL) in data set [12].

As to `CCC(C)CCCCC(=O)N[C@@H](CCN)C(=O)N[C@H](C(=O)N[C@@H](CCN)C(=O)N[C@H]1CCNC(=O)[C@H]([C@@H](C)O)NC(=O)[C@H](CCN)NC(=O)[C@H](CCN)NC(=O)[C@H](CC(C)C)NC(=O)[C@@H](Cc2ccccc2)NC(=O)[C@H](CCN)NC1=O)[C@@H](C)O` (stereo not given in full) ({Octanoyl(6-Me)}-[Dab]T[Dab][Dab][Dab][dF]L[Dab][Dab]T; lactam 4-C), the MIC amounted to 1 µM (≈ 1.2 µg/mL) in [1]; 1 µM (≈ 1.2 µg/mL) in [2]; 23 µM (≈ 27.7 µg/mL) in [4]; 6 µM (≈ 7.22 µg/mL) in data set [11]; 1 µM (≈ 1.2 µg/mL) in [12].

The values above are taken from ChEMBL document CHEMBL4257484, “Membrane-active antimicrobial poly(amino-modified alkyl) β-cyclodextrins synthesized via click reactions” (Medchemcomm, 2018).
